UCH37 inh: inhibitors of human UCH37 deubiquitinase, primary screen, biochemical, Ub-AMC cleavage, fluorescence | Ubiquitin carboxyl-terminal hydrolase isozyme L5 (Homo sapiens), Q9Y5K5 | purified proteasome/UCH37 | inhibition, % (concentration not given with the values) | 330,000 compounds, 0.33% hits | AID 588478, 2011;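 active means mean inhibition over replicate wells above about 20%, limit read from the data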;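 further: 0% = compound-free wells with enzyme and 100% = wells lacking proteasome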
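Assay system: Proteasome-bound UCH37. Buffer or medium: pH 7.4 Tris-HCl (50 mM) with ovalbumin, ATP-MgCl2, DTT. Incubation: 30 min preincubation with enzyme, 25 min cleavage at room temperature. Measured by: fluorescence, ex 355 nm, em 460 nm. Read-out basis: percent inhibition. Control set: wells without proteasome as full block, compound-free enzyme plus substrate as uninhibited.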
ATG4B inh: ATG4B protease inhibitors, primary screen, biochemical, fluorescence, uHTS. inhibition, % at 8.33 µM. ATG4B cleavage of LC3-PLA2, NBD-HPC fluorescence, 1 h. 340,000 compounds, 0.51% hits. Cysteine protease ATG4B (Homo sapiens), Q9Y4P1. AID 504462, 2011; in the data active means inhibition above about 40%
Rin1-Abl PPI inh: inhibitors of Rin1-Abl protein binding, primary screen, biochemical, TR-FRET. Tyrosine-protein kinase ABL1 (Homo sapiens) + Ras and Rab interactor 1 (Homo sapiens), …. inhibition, % at 7.35 µM. 360,000 compounds, 0.4% hits. AID 588664, 2011; in the data active means inhibition above about 5%, passing the limit was not always enough
Tb MetRS inh: T. brucei MetRS inhibitors, primary screen, biochemical, luminescence; purified T. brucei MetRS, ATP depletion, Kinase-Glo luminescence; inhibition, % at 11.9 µM; 360,000 compounds, 0.4% hits;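 active means inhibition above a per-plate cutoff of the control wells' mean inhibition plus 3 SD, cut at about 5.5% in these data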;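 further: 0% = DMSO wells median and 100% = median of wells with control inhibitor compound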
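Material: T. brucei methionyl-tRNA synthetase, purified; reagent: substrates ATP, L-methionine and bulk Escherichia coli tRNA; dosing: 11.9 µM single point; timing: 15 min plus 2 h at 25 °C; detection: luminescence of leftover ATP; evaluation: % inhibition; control set: DMSO-only wells as low control; replicates: singlicate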
* marks the source's active call; other numbers are inactive results; · = no result shown. Sampled rows, rich in hits. Any-hit rate of the full collection: about 1.4%.

SMILES	UCH37 inh	ATG4B inh	Rin1-Abl PPI inh	Tb MetRS inh
Cc1ccccc1-c1cc(C(=O)NCc2cccc(C(F)(F)F)c2)nn1CC1CC(c2cccc([N+](=O)[O-])c2)=NO1 (stereo not given)	35*	26	2	1
C#CCOCCOCCOCCNc1nc(N2CCN(C(=O)CCCCCCCCCCNC(=O)[C@H](CO)n3cc(CCCSC)nn3)CC2)nc(N2CCN(C(=O)CCCCCCCCCCNC(=O)[C@H](CCCN=C(N)N)n3cc(C[C@@H](C)CC)nn3)CC2)n1	·	72*	10	0
CCc1cc(C(=O)N(Cc2ccccc2)c2c(N)n(CCOC)c(=O)[nH]c2=O)sc1C	4	9	-2	-1
O=C(O)c1ccc2[nH]c3c(c2c1)CCCC3	21*	6	1	0
CC(/C=C/C=C/c1ccccc1)=NNC(=O)c1cccnc1	24*	·	·	·
N#CC(=NNc1ccc(S(=O)(=O)N2CCOCC2)cc1)C(N)=S	22*	·	·	·
O=C(Nc1ccccc1C(=O)O)c1cccc(C(=O)Nc2ccccc2C(=O)O)c1	13	3	1	-1
Fc1ccccc1CSCc1nc2ccccc2[nH]1	4	-1	-2	1
COc1ccc(NC(=O)c2cccnc2Cl)c(S(=O)(=O)N2CCOCC2)c1	0	8	-1	0
CSCC[C@H](NC(=O)c1cccc(S(=O)(=O)N2CCCCCC2)c1)c1nc2ccccc2[nH]1	4	-13	0	0
COC(=O)CC(c1ccccc1F)N1Cc2ccccc2C1=O (stereo not given)	2	7	0	-1
O=C(/C=C/c1ccco1)N1CCCC(c2ccccc2)C1 (stereo not given)	26*	1	3	0
O=C(CNS(=O)(=O)c1ccc(Cl)cc1)NN=Cc1ccco1	3	·	·	·
CC(OC(=O)c1ccc([N+](=O)[O-])s1)C(=O)NC1CCCCC1C (stereo not given)	23*	-7	2	0
Cc1nc(C)c(-c2ccccc2)c(=O)[nH]1	6	-4	-1	0
OCCN1CCN(CC#CCn2c3ccccc3c3ccccc32)CC1	23*	-6	-1	0
C#CCOCCOCCOCCNc1nc(N2CCN(C(=O)CCCCCCCCCCNC(=O)[C@H]([C@@H](C)CC)n3cc(CCCCCN)nn3)CC2)nc(N2CCN(C(=O)CCCCCCCCCCNC(=O)[C@H](CCCCN)n3cc(CCCC(=O)O)nn3)CC2)n1	·	3	4	-1
COc1ccc(-c2cc(=O)[nH][nH]2)cc1	3	-1	1	0
CCOc1cc(/C=C2/C(=O)N(c3ccccc3)N=C2C)ccc1OC(=O)c1cccs1	7	3	12*	0
Cc1ccc(S(=O)(=O)/N=C2\C(=O)c3ccccc3C([O-])=C2n2cc[n+](CCC(C)C)c2)cc1	31*	-4	-8	0
Cc1ccccc1C(=O)Nc1ccc(-c2nc3ccc(C(=O)c4ccccc4)cc3[nH]2)cc1	-2	5	8.5*	0
Cc1cccc(OCC(=O)Nc2cc(C)on2)c1	34*	2	-4	1
O=c1c2ccccc2nc2c3ccccc3c(NCCO)nn12	-438	-6	-5	0
O=C(CCCC(=O)c1ccccc1)Nc1ccc(F)cc1	4	-6	3	-1
Cc1nn(C(=O)CN2C(=O)c3ccccc3C2=O)c(C)c1Br	28*	-9	0	0
SMILES	UCH37 inh	ATG4B inh	Rin1-Abl PPI inh	Tb MetRS inh
CNc1nc2cc([N+](=O)[O-])c([N+](=O)[O-])cc2nc1NC	41*	11	-6	-1
C=CCC[C@H](Cc1ccc(F)cc1)C(=O)OC[C@@H](Cc1c[nH]c2ccccc12)NC(=O)[C@@H](CC=C)CC(=O)N[C@@H](CO)Cc1ccccc1	-1	-18	3	0
N#C/C(=C/c1ccc(-c2cc(C(=O)O)cc(C(=O)O)c2)o1)c1nc2ccccc2s1	28*	·	·	·
Cn1c2nc(=O)n(-c3ccccc3)c(=O)c-2nc2c1CCCC2	·	·	9.1*	0
O=C(O)c1cc(-c2ccccc2)n(-c2ccccc2)n1	5	8	-2	0
CCOC(=O)c1c(CN(C)C)n(C)c2c(O)c(N=NC(N)=O)c3ccc(Br)cc3c12	52*	-10	4	1
Cc1cccc(OCC(=O)Nc2ccc(C(=O)c3ccc(C(=O)O)cc3)cc2)c1	35*	-8	2	0
COc1nc(Nc2cccc(C(F)(F)F)c2)nc(OC)n1	4	-7	1	-1
CC(C)(C)c1cc[n+](-c2[nH]c(=O)sc2C=N/N=C(\[O-])c2ccccc2)cc1	21*	·	·	·
CCOC(=O)c1cc(-c2ccccc2)sc1NC(=O)c1ccc(OC)cc1	-12	-6	·	·
Cc1ccc(CSCc2nc3ccccc3[nH]2)cc1	-1	3	1	0
Cc1ccc(NC(=S)Nc2ccc3cn[nH]c3c2)cc1C	2	10	2	0
COc1ccc(C2/C(=C(/O)c3ccc4c(c3)CC(C)O4)C(=O)C(=O)N2CCCN2CCOCC2)cc1 (stereo not given)	21*	-2	2	-1
CS(=O)(=O)N(Cc1ccccc1)c1ccc(C(=O)N2CCN(c3cccc(Cl)c3)CC2)cc1	-4	56*	0	0
C#CCOCCOCCOCCNc1nc(N2CCN(C(=O)CCCCCCCCCCNC(=O)Cn3cc(C[C@@H](C)O)nn3)CC2)nc(N2CCN(C(=O)CCCCCCCCCCNC(=O)[C@H](CCCN=C(N)N)n3cc(C[C@@H](C)CC)nn3)CC2)n1	4	31	13*	-1
O=C(NCC1OCCc2ccccc21)c1cc(COc2ccc(F)cc2Cl)on1 (stereo not given)	4	34	1	-1
Cc1c(Cc2ccccc2)sc(/N=C/c2c(O)ccc3ccccc23)c1C(N)=O	·	52*	0	0
O=C(N/N=C/c1cccnc1)c1cc(-c2ccccc2Cl)nc2ccccc12	·	-2	-2	7.1*
O=S(=O)(c1ccc(F)c(F)c1)N1CCN(Cc2ccc3c(c2)OCO3)CC1	1	-6	0	0
O=C(O)CC1S/C(=N/N=C/c2ccccn2)NC1=O (stereo not given)	·	-2	-4	0
O=C(c1ccccc1)C1C(=O)c2ccccc2C1=O	31*	-4	0	0
O=C(O)c1cc(O)c2c(c1)[C@@H]([C@H]1c3cc(C(=O)O)cc(O)c3C(=O)c3c(O[C@@H]4O[C@H](CO)[C@@H](O)[C@H](O)[C@H]4O)cccc31)c1cccc(OC3O[C@H](CO)[C@@H](O)[C@H](O)[C@H]3O)c1C2=O (stereo not given in full)	31*	4	8	1
C=C(C)COc1ccc2c(C)c(CC(=O)N3C[C@H]4C[C@@H](C3)c3cccc(=O)n3C4)c(=O)oc2c1C	-142	-9	3	0
OC1(c2ccccc2)CCN(Cc2ccccc2)C2CCCCC21 (stereo not given)	4	-1	-5	-1
CC(C)OC(=O)C(C(=O)C(F)(F)F)c1cc(NS(=O)(=O)c2ccc3ccccc3c2)c2ccccc2c1O (stereo not given)	3	51*	-2	-1
CCCCCCSc1ccc([C@@H]2[C@@H]3C(=O)N(CC)C(=O)[C@@H]3[C@]3(C(=O)OC)CCCCN23)cc1	4	-3	3	0
O=C1N/C(=C\c2ccc(O)cc2)C(=O)c2ccccc21	87*	-4	7	7.8*
O=S(=O)(NC1CCCCCC1)c1cccc(Cl)c1	1	0	5	0
COc1ccc(NC2CCCN(C(=O)c3ccc(OC)cc3OC)C2)cc1 (stereo not given)	2	-2	2	-1
CCn1c(/N=C/c2ccccc2NS(=O)(=O)c2ccc(C)cc2)nc2ccccc21	·	28	-1	6.5*

Compound activity: PubChem, several laboratories
